According to ChEMBL document CHEMBL4402600, “Discovery of a Dual Tubulin Polymerization and Cell Division Cycle 20 Homologue Inhibitor via Structural Modification on Apcin” (J Med Chem, 2020):

Legend:
Format in all cases: functional, cell-based
MCF7 = test: Cytotoxicity in human MCF7 cells assessed as reduction in cell viability incubated for 48 hrs by MTT assay; conditions: MCF7, 48 h
Method in brief: (§1)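 Cells grown at 37°C, 5% CO₂ (HepG2, OVCAR-3, Caov-3 in DMEM + 10% FBS; A549, HeLa, A375, MCF-7 in RPMI 1640 + 10% FBS). Seeded at 4-5×10³/well in triplicate, adhered overnight, exposed to 0.03–300 μM (DMSO <0.1%) for 48 h. MTT added for 4 h, formazan dissolved in DMSO, absorbance read. IC50 from dose–response curves, mean ± SD of at least three independent experiments.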

A-375 = test: Cytotoxicity in human A375 cells assessed as reduction in cell viability incubated for 48 hrs by MTT assay; conditions: A-375, 48 h; method in brief: as §1
A549 = test: Cytotoxicity in human A549 cells assessed as reduction in cell viability incubated for 48 hrs by MTT assay; conditions: A549, 48 h; method in brief: as §1
HepG2 = test: Cytotoxicity in human HepG2 cells assessed as reduction in cell viability incubated for 48 hrs by MTT assay; conditions: HepG2, 48 h; method in brief: as §1
HeLa = test: Cytotoxicity in human HeLa cells assessed as reduction in cell viability incubated for 48 hrs by MTT assay; method in brief: as §1
OVCAR-3 = test: Cytotoxicity in human OVCAR3 cells assessed as reduction in cell viability incubated for 48 hrs by MTT assay; conditions: OVCAR-3, 48 h; method in brief: as §1
Caov-3 cell line = test: Cytotoxicity in human Caov3 cells assessed as reduction in cell viability incubated for 48 hrs by MTT assay; conditions: Caov-3, 48 h; method in brief: as §1

Row | SMILES | IC50 (MCF7) [µM] | IC50 (A-375) [µM] | IC50 (A549) [µM] | IC50 (HepG2) [µM] | IC50 (HeLa) [µM] | IC50 (OVCAR-3) [µM] | IC50 (Caov-3 cell line) [µM]
1 | Cc1ncc([N+](=O)[O-])n1CCOC(=O)NC(n1cnc2ccccc21)C(Cl)(Cl)Cl (stereo not given) | > 300 | > 300 | > 300 | > 300 | 214 | > 300 | > 300
2 | Cc1ncc([N+](=O)[O-])n1CCOC(=O)NC(n1cnc2c(N)ncnc21)C(Cl)(Cl)Cl (stereo not given) | > 300 | 182 | > 300 | > 300 | > 300 | > 300 | > 300
3 | CC(=O)Nc1nc2c(ncn2C(NC(=O)OCCn2c([N+](=O)[O-])cnc2C)C(Cl)(Cl)Cl)c(=O)[nH]1 (stereo not given) | > 300 | > 300 | > 300 | > 300 | > 300 | > 300 | > 300
4 | Cc1c(Cl)nc(NC(NC(=O)OCCn2c([N+](=O)[O-])cnc2C)C(Cl)(Cl)Cl)nc1Cl (stereo not given) | 114 | 11.9 | 184 | 13.6 | 27.1 | 25 | 31.2
5 | Cc1ccnc(NC(NC(=O)OCCn2c([N+](=O)[O-])cnc2C)C(Cl)(Cl)Cl)n1 (stereo not given) | 152 | 37.5 | 27.3 | 31.2 | 94.7 | 164 | 155
6 | Nc1nc(N)c2ncn(C(NC(=O)OCCN3CCOCC3)C(Cl)(Cl)Cl)c2n1 (stereo not given) | 125 | 94.7 | 47.2 | 8.6 | 47.5 | 11.5 | 10.5
7 | Cn1c([N+](=O)[O-])cnc1COC(=O)NC(n1cnc2c(N)nc(Cl)nc21)C(Cl)(Cl)Cl (stereo not given) | 53.3 | 1.2 | 61.4 | 43.8 | 51.2 | 70.4 | 64.3
8 | Cc1ncc([N+](=O)[O-])n1CCOC(=O)NC(n1cnc2c(N)nc(N)nc21)C(Cl)(Cl)Cl (stereo not given) | > 300 | 170 | > 300 | 19.7 | 120 | > 300 | > 300
9 | Nc1nc(N)c2ncn(C(NC(=O)OCCc3ccccn3)C(Cl)(Cl)Cl)c2n1 (stereo not given) | 136 | 300 | 270 | 28.1 | 220 | 30.9 | 29.7
10 | Nc1nc(Cl)nc2c1ncn2C(NC(=O)OCc1ccccc1)C(Cl)(Cl)Cl (stereo not given) | 138 | > 300 | 78.5 | > 300 | > 300 | 37.9 | 65
11 | Cc1ncc([N+](=O)[O-])n1CCOC(=O)NC(n1cnc2c(Cl)nc(N)nc21)C(Cl)(Cl)Cl (stereo not given) | > 300 | > 300 | > 300 | > 300 | 57.3 | > 300 | > 300
12 | Cc1ncc([N+](=O)[O-])n1CCOC(=O)NC(Nc1nccc(N)n1)C(Cl)(Cl)Cl (stereo not given) | > 300 | > 300 | > 300 | > 300 | > 300 | > 300 | > 300
13 | Cc1ncc([N+](=O)[O-])n1CCOC(=O)NC(Nc1ccncn1)C(Cl)(Cl)Cl (stereo not given) | > 300 | 5.3 | > 300 | > 300 | > 300 | > 300 | > 300
14 | Cc1ncc([N+](=O)[O-])n1CCOC(=O)NC(Nc1nccc2ccccc12)C(Cl)(Cl)Cl (stereo not given) | > 300 | 37.3 | > 300 | 46.8 | > 300 | 61.4 | 81.1
15 | Cc1ncc([N+](=O)[O-])n1CCOC(=O)NC(Nc1nc(Cl)c(N)c(Cl)n1)C(Cl)(Cl)Cl (stereo not given) | 20.6 | 14 | 31.9 | 25.8 | 17.5 | 21.1 | 19.2
16 | Cc1ncc([N+](=O)[O-])n1CCOC(=O)NC(n1cnc2c(Cl)ncnc21)C(Cl)(Cl)Cl (stereo not given) | > 300 | > 300 | > 300 | > 300 | > 300 | > 300 | > 300
17 | Cc1ncc([N+](=O)[O-])n1CCOC(=O)NC(n1cnc2c(NC(=O)c3ccccc3)ncnc21)C(Cl)(Cl)Cl (stereo not given) | > 300 | > 300 | 244 | > 300 | > 300 | 225 | > 300
18 | Cc1ncc([N+](=O)[O-])n1CCOC(=O)NC(n1cnc2c(Cl)nc(Cl)nc21)C(Cl)(Cl)Cl (stereo not given) | 218 | 68.5 | 72.8 | 54.6 | 142 | 162 | 224

Row | SMILES | IC50 (MCF7) [µM] | IC50 (A-375) [µM] | IC50 (A549) [µM] | IC50 (HepG2) [µM] | IC50 (HeLa) [µM] | IC50 (OVCAR-3) [µM] | IC50 (Caov-3 cell line) [µM]
19 | Cc1ncc([N+](=O)[O-])n1CCOC(=O)NC(Nc1nccc(=O)[nH]1)C(Cl)(Cl)Cl (stereo not given) | > 300 | > 300 | > 300 | > 300 | > 300 | > 300 | > 300
20 | O=C(NC(n1ncc2c(O)ncnc21)C(Cl)(Cl)Cl)OCCc1ccccn1 (stereo not given) | > 300 | > 300 | > 300 | 271 | > 300 | > 300 | > 300
21 | Cc1ncc([N+](=O)[O-])n1CCOC(=O)NC(n1cnc2c(N)nc(Cl)nc21)C(Cl)(Cl)Cl (stereo not given) | > 300 | 246 | 160 | 7.3 | 218 | 131 | 144
22 | Nc1ncnc2c1cnn2C(NC(=O)OCCN1CCOCC1)C(Cl)(Cl)Cl (stereo not given) | 19.3 | 1.2 | 13.4 | 19.5 | < 10 | 0.8 | 1
23 | Cc1ncc([N+](=O)[O-])n1CCOC(=O)NC(n1cnc2c(NCc3ccccc3)ncnc21)C(Cl)(Cl)Cl (stereo not given) | 96 | > 300 | 148 | 33.2 | 71.8 | 243 | > 300
24 | Cc1ncc([N+](=O)[O-])n1CCOC(=O)NC(Nc1ccc2ccccc2n1)C(Cl)(Cl)Cl (stereo not given) | 99.6 | 14 | 47.5 | 22.7 | 9.1 | 90.1 | 72.6
25 | O=C(NC(Nc1ncnc2c1cnn2C(NC(=O)OCCc1ccccn1)C(Cl)(Cl)Cl)C(Cl)(Cl)Cl)OCCc1ccccn1 (stereo not given) | 162 | > 300 | 53.7 | 81.3 | 110 | > 300 | 146
26 | Cc1ncc([N+](=O)[O-])n1CCOC(=O)NC(n1cnc2c(OCc3ccccc3)nc(N)nc21)C(Cl)(Cl)Cl (stereo not given) | 89.1 | > 300 | 146 | 71.1 | > 300 | > 300 | > 300
27 | CCOC(=O)NC(n1cnc2c(N)nc(F)nc21)C(Cl)(Cl)Cl (stereo not given) | 0.8 | 1.8 | 0.5 | 1.4 | 0.9 | 0.5 | 0.6
28 | Cc1ncc([N+](=O)[O-])n1CCOC(=O)NC(Nc1nccc(Cl)n1)C(Cl)(Cl)Cl (stereo not given) | > 300 | 20 | 94.9 | > 300 | > 300 | > 300 | > 300
29 | Cc1ncc([N+](=O)[O-])n1CCOC(=O)NC(Nc1cc2ccccc2cn1)C(Cl)(Cl)Cl (stereo not given) | 141 | 12.5 | 84.3 | 26 | 38.9 | 109 | 95.2
30 | Cc1ncc([N+](=O)[O-])n1CCOC(=O)NC(n1cnc2c(N(C)C)ncnc21)C(Cl)(Cl)Cl (stereo not given) | > 300 | 27.3 | 191 | > 300 | 160 | > 300 | 264
31 | COc1ccnc(NC(NC(=O)OCCn2c([N+](=O)[O-])cnc2C)C(Cl)(Cl)Cl)n1 (stereo not given) | 186 | 44.1 | 264 | 79.8 | 128 | 198 | 157
32 | Nc1nc(F)nc2c1ncn2C(NC(=O)OCCc1ccccn1)C(Cl)(Cl)Cl (stereo not given) | 1 | 0.4 | 3.5 | 1 | 3 | 0.8 | 1.1
33 | CCOC(=O)NC(n1cnc2c(N)nc(Cl)nc21)C(Cl)(Cl)Cl (stereo not given) | 87.2 | 125 | 59.7 | 59 | 152 | 132 | 92.9
34 | Cc1ncc([N+](=O)[O-])n1CCOC(=O)NC(Nc1nc(Cl)cc(Cl)n1)C(Cl)(Cl)Cl (stereo not given) | 32.4 | 8.1 | 49.5 | 23.3 | 15.6 | 17 | 22.5
35 | Cn1c([N+](=O)[O-])cnc1COC(=O)NC(n1cnc2c(N)nc(F)nc21)C(Cl)(Cl)Cl (stereo not given) | 1.5 | 2.7 | 0.5 | 3.8 | 0.2 | 0.6 | 0.3
